Compound activity from PubChem.
GalR3 antag: GalR3 antagonists in HEK293 cells, primary screen, cell-based, fluorescence readout; Galanin receptor type 3 (Homo sapiens), O60755; HEK293 GalR3-CNG cAMP membrane potential fluorescence; galR3 body fused to GalR1 C-terminus; inhibition, % at 3 µM; actives 0.44% (n = 360,000); AID 651719, 2012;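 active = inhibition above the screen-wide average plus 3 SD, cut at about 13% in these data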;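 also: forskolin and galanin both at EC90 stimulate the cells; cAMP rise reported by CNG channel membrane potential dye signal; 0% = forskolin plus galanin with DMSO and 100% = forskolin alone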
Target sequence (O60755 1-299 limits assumed): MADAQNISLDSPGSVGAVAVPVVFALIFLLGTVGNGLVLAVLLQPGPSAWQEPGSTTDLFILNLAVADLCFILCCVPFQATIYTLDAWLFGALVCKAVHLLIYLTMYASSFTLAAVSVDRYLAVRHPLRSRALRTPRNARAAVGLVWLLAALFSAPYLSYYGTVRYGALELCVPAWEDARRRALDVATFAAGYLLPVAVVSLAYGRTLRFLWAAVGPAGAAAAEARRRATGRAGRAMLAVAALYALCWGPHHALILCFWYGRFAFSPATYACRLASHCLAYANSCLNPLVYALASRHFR
CHO parental Ca: ATP-evoked calcium signal inhibitors, parental CHO, primary screen, counter-screen for OX1R antagonist project, cell-based, fluorescence, Fluo-8 calcium dye | parental CHO-K1, ATP-induced calcium, Fluo-8 fluorescence | inhibition, % at 5.6 µM | actives 0.63% (n = 330,000);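 active = inhibition above that plate's mean sample inhibition plus 3 SD, cut at about 26% in these data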;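 also: 0% = ATP-challenged DMSO wells and 100% = DMSO wells without ATP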
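material = parental CHO cells | also added = ATP as calcium-mobilizing challenge | dosing = single point at 5.6 µM | detection = intracellular calcium via Fluo-8 no-wash fluorescent dye | read-out = % inhibition | benchmarks = low control ATP plus DMSO, high control DMSO only | repeats = one well per compound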
OX1R antag-1: antagonists of human orexin 1 receptor (OX1R) | OX1R-expressing cells, FRET antagonist read-out | inhibition, % at 6.6 µM | actives 1.8% (n = 330,000) | AID 485270, 2010; in the data active = inhibition mostly above about 38%, no sharp cut-off; inactive = mostly below about 40%;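 also: 0% = agonist challenge alone and 100% = reference antagonist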
TAAR1 ag: human TAAR1 agonists, primary screen, Fluo-8 calcium fluorescence, CHO RD-HGA16 cells; vehicle wells 0%, saturating PEA agonist 100%; activation, % at 3 µM; actives 0.99% (n = 360,000);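 active = activation above the mean activation of all test compounds in the run plus 3 SD, cut at about 38% in these data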
Target sequence (Q96RJ0 whole entry, looked up): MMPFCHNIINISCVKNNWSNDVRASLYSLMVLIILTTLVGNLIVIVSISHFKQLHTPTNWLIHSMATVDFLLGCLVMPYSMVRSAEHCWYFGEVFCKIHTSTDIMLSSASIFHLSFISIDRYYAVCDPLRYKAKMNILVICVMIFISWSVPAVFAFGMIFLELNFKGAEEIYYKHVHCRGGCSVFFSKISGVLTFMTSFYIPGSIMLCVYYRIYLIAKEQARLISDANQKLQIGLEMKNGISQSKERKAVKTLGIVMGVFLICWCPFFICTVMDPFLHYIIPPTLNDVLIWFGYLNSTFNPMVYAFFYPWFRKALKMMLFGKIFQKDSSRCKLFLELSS
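System: CHO RD-HGA16 cells carrying human TAAR1 plus Gα16; Incubation: 17-24 h seeding, 75 min 37 °C dye, 30 min RT; Measured by: Fluo-8 fluorescence, 5 s baseline then 140 s kinetic read; Control set: DMSO and PEA EC100; Replication: single well for each compound.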
OX1R antag-2: OX1R (HCRTR1) antagonists, primary screen, fluorescence, CHO/OX1R cells, Fluo-8 calcium, orexin A. Orexin/Hypocretin receptor type 1 (Homo sapiens), O43613. Fluo-8 calcium fluorescence. inhibition, % at 5 µM. actives 0.43% (n = 330,000). AID 434989, 2010;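 active = inhibition above its plate's threshold, mean inhibition of all tested compounds on the plate plus 3 SD, cut at about 37% in these data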;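 also: 0% = orexin A challenge wells and 100% = SB-334867-A antagonist wells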
TAAR1 antag: human TAAR1 antagonists, primary screen, Fluo-8 calcium fluorescence, CHO RD-HGA16 cells. Trace amine-associated receptor 1 (Homo sapiens), Q96RJ0. antagonist. inhibition, % at 3 µM. actives 1.5% (n = 360,000);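 active = inhibition above a per-plate cutoff, the mean inhibition of test compounds on that plate plus 3 SD, cut at about 49% in these data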;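 also: 0% = DMSO plus EC80 beta-PEA response and 100% = DMSO alone without agonist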
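Material: CHO RD-HGA16 cells bearing hTAAR1; compound dosing: one-point dosing, 3 µM nominal final; schedule: dye loading 75 min at 37 °C, then 30 min room temperature; measured by: calcium fluorescence with Fluo-8; control set: vehicle and agonist controls; replication: n of 1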
The depositor's hits bear a star; . = no result given. Sampled rows, rich in hits. Any-hit rate of the full collection: about 4.3%.

SMILES	GalR3 antag	CHO parental Ca	OX1R antag-1	TAAR1 ag	OX1R antag-2	TAAR1 antag
CC(C)(C)C(=O)Nc1ccc(C(=O)N/N=C/c2ccccc2OC(=O)c2ccccc2)cc1	1	-6	23	16	-8	53*
COC(=O)C1=C[C@@H](C(=O)OC)C2C3=C(C(=O)C24CCCCC4)[C@H](C)n2c(=O)n(-c4ccccc4)c(=O)n2[C@@H]3C1 (stereo partly drawn)	-4	-5	29	12	-23	52*
COCCCn1c(=NC(=O)c2ccncc2)c(C#N)cc2c(=O)n3cccc(C)c3nc21	-4	-7	41*	9	-15	7
COc1ccccc1C(=O)NC(=O)COC(=O)c1ccc([N+](=O)[O-])cc1	-3	-18	50*	2	-16	-16
CSc1ccc(CN(C)C(=O)COc2ccc(C(=O)c3ccccc3)cc2)cc1	-9	-27	-4	1	-16	7
Cc1ccc(NC(=O)c2ccc(S(=O)(=O)N3CCOCC3)cc2)cc1	-3	-2	8	-3	-16	5
Cc1ccccc1NC(=O)NCCc1ccc(Cl)cc1	-1	-3	15	-1	-16	13
COc1ccccc1-c1ccc(SCc2cccc(C)c2)nn1	-7	48*	18	1	14	10
O=S(=O)(Nc1ccccc1OC(F)F)c1ccc(S(=O)(=O)N2CCCC2)cc1	-8	-11	31*	1	8	12
CCC(=O)c1ccc(OCC(=O)OCC(=O)NC2CCCCCCC2)cc1	-1	-5	2	2	-7	-32
COc1cccc(/C=N/NC(=O)c2c(C)nc3ccc(Cl)cn23)c1O	-5	-2	19	0	-20	-2
CCCN1C(=O)/C(=C/c2ccc(N3CCCC3)c(C)c2)NC1=S	1	87*	22	129*	93*	99*
CCc1cccc(Nc2cc(C)n(-c3cccc(CC)c3)c(=O)c2)c1	-9	.	.	2	.	-10
O=C(Nc1nc(-c2ccccc2)cs1)C1COc2ccccc2O1 (stereo not drawn)	3	1	20	-3	-23	9
O=C(c1ccc2c3c(cccc13)C(=O)N(O)C2=O)N1CCCCC1	-1	-3	72*	3	7	-3
CCc1cccc2c(C(=O)COC(=O)/C=C/c3ccccc3OC)c[nH]c12	-8	-14	63*	0	-5	-15
COc1ccc(OCC(=O)Nn2c(-c3ccc(C)cc3)nc3ccccc3c2=O)cc1	-3	-17	19	6	-13	-10
Cc1cc(/C=C2\NC(=S)N(C)C2=O)ccc1N1CCCC1	3	53*	26	142*	72*	83*
COc1cc(C(=O)Oc2ccccc2OC(=O)c2cc(OC)c(OC)c(OC)c2)cc(OC)c1OC	-6	.	.	-2	.	-8
CN1c2ccccc2C(C)(C)[C@]12C=Cc1cc(O)ccc1O2	-4	48*	5	2	21	23
Cc1ccc(F)c(S(=O)(=O)NC(=O)C2(C)CCN2C(=O)Cc2cc(F)ccc2F)c1 (stereo not drawn)	-7	.	.	1	.	-11
Cc1c(C(=O)NCC2COc3ccccc3O2)oc2ccc(S(=O)(=O)N3CCOCC3)cc12 (stereo not drawn)	-2	8	25	33	5	58*
COC(=O)[C@]1(CC(C)C)NC=C(C(=O)c2ccccc2)[C@@H]1c1cccs1	-6	.	.	-1	.	6
COc1ccc(OC)c(S(=O)(=O)N(C)CC(=O)N2CCc3ccccc3C2)c1	-1	-29	13	45*	-36	13
COc1ccccc1C(=O)NC(=Nc1nc2ccccc2o1)NC(=O)c1ccccc1OC	-3	48*	36*	7	82*	42
SMILES	GalR3 antag	CHO parental Ca	OX1R antag-1	TAAR1 ag	OX1R antag-2	TAAR1 antag
O=C(/C=C/c1ccc(Cl)cc1Cl)NC(=S)Nc1ccc(CN2CCOCC2)cc1	0	-16	-4	1	-17	-6
COc1ccc(-c2cc(N)n(S(=O)(=O)Cc3ccccc3)n2)c(OC)c1	0	-19	61*	-2	0	10
NC(=O)c1ncn([C@@H]2O[C@H](C(=O)N[C@H](Cc3c[nH]c4ccccc34)C(=O)N3CCN(C(=O)N4CCCCC4)CC3)[C@@H](O)[C@H]2O)n1	-1	.	.	4	.	-20
O=C(Nc1ccncc1)c1ccc2c(c1)S(=O)(=O)c1ccccc1C2=O	-4	0	75*	38*	-10	52*
COc1ccc(NC(=S)c2ccncc2)cc1	-11	-8	16	41*	-12	3
COC(=O)c1cccc(NC(=O)/C=C/c2ccc3c(c2)OCO3)c1	-5	-5	52*	14	-2	28
COc1ccc(C(CCNCc2ccc(OC(C)C)cc2)c2ccccc2OC)cc1 (stereo not drawn)	-10	13	3	38*	-4	38
COc1ccc(CC(N)c2csc(NC(=O)NCCc3ccccc3)n2)cc1 (stereo not drawn)	-5	.	.	38*	.	44
CCC(=O)OCC(=O)c1c(N)n(Cc2ccccc2)c(=O)n(C)c1=O	0	-7	26	4	-18	-7
COc1ccc(C(=O)N2CCc3cc(OC)c(OC)cc3C2)cc1OC	-3	-7	14	8	-21	-3
CC(=O)c1c(O)cc(=O)oc1-c1ccc(C)cc1	1	10	14	1	9	-37
O=C(N[C@H](C(=O)N1CCC[C@H]1C(=O)NC1CCCC1)C1CCCCC1)C1CC1	-4	.	.	2	.	-3
COc1ccc(-c2[nH][nH]c(=O)c2NC(=O)c2ccccc2Br)cc1	-5	.	.	2	.	16
O=C(COC(=O)Cc1ccc(Cl)cc1)Nc1ccccc1-c1ccccc1	-7	-9	14	2	-24	-2
C/C(=N\NC(=O)COc1ccccc1-c1ccccc1)c1ccc(O)cc1O	-8	-18	13	-1	-12	50*
CCS(=O)(=O)c1ccc(-c2cccc(NC(=O)COc3ccc(Cl)cc3)c2)nn1	0	-6	13	8	9	49*
COc1ccc(C(=O)Oc2cc(N)n(S(=O)(=O)c3ccc(C)cc3)n2)cc1	-7	-20	28	2	-17	3
